According to ChEMBL document CHEMBL1138155, “A lactosylated steroid contributes in vivo therapeutic benefits in experimental models of mouse lymphoma and human glioblastoma” (J Med Chem, 2006):

Key:
Mus musculus = test: Toxicity in mice at 160 mg/kg, ip 28 days post dose; type: organism-based; parameters: dose 160 mg/kg, route intraperitoneal; conditions: in vivo, 672 h
Procedure, shortened: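 Healthy, non-tumor-grafted mice received a single acute ip dose of 160 mg/kg. Body weight and survival were recorded over at least 28 days after dosing to detect toxic effects.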

A549 [1] = test: Antimigratory activity against human A549 NSCLC cell line at 100 nM after 22h; type: functional; conditions: A549, 22 h
Procedure, shortened: (§1)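 Computer-assisted videomicroscopy tracking of living cultured cells, one image every 4 min over 24 h; migration scored as maximum relative distance from origin (MRDO) per cell, read at 12 or 22 h with compound at 100 nM or without (control). Control normalized to 0%. Triplicate analyses, 121–184 cells per condition; mean ± standard error.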

MCF7 = test: Cytotoxicity against human MCF7 breast cancer cell line; type: functional, cell-based
Procedure, shortened: (§2)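 Colorimetric MTT assay on cultured human cancer cells after 3 days of continuous drug exposure. IC50 is the concentration that reduces overall cell-population growth by 50% relative to untreated cells.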

U373 MG [2] = test: Cytotoxicity against human U373 glioblastoma cell line; type: functional, cell-based, U-373MG ATCC; procedure, shortened: as §2
PC-3 [3] = test: Antimigratory activity against human PC3 prostate cancer cell line at 100 nM after 22h; type: functional; conditions: PC-3, 22 h; procedure, shortened: as §1
HCT-15 = test: Cytotoxicity against human HCT15 colon cancer cell line; type: functional, cell-based; procedure, shortened: as §2
Hs 683 = test: Cytotoxicity against human Hs683 cancer cell line; type: functional, cell-based; procedure, shortened: as §2
A549 [4] = test: Antimigratory activity against human A549 NSCLC cell line at 100 nM after 12h; type: functional; conditions: A549, 12 h; procedure, shortened: as §1
PC-3 [5] = test: Antimigratory activity against human PC3 prostate cancer cell line at 100 nM after 12h; type: functional; conditions: PC-3, 12 h; procedure, shortened: as §1
A549 [6] = test: Cytotoxicity against human A549 NSCLC cell line; type: functional, cell-based; procedure, shortened: as §2
PC-3 [7] = test: Cytotoxicity against human PC3 prostate cancer cell line; type: functional, cell-based; procedure, shortened: as §2
U373 MG [8] = test: Antimigratory activity against human U373 glioblastoma cell line at 100 nM after 12h; type: functional, U-373MG ATCC; procedure, shortened: as §1
U373 MG [9] = test: Antimigratory activity against human U373 glioblastoma cell line at 100nM after 22h; type: functional, U-373MG ATCC; procedure, shortened: as §1

SMILES	Activity (Mus musculus)	inhibition at 0.1 µM (A549 [1]) [%]	IC50 (MCF7) [µM]	IC50 (U373 MG [2]) [µM]	inhibition at 0.1 µM (PC-3 [3]) [%]	IC50 (HCT-15) [µM]	IC50 (Hs 683) [µM]	inhibition at 0.1 µM (A549 [4]) [%]	inhibition at 0.1 µM (PC-3 [5]) [%]	IC50 (A549 [6]) [µM]	IC50 (PC-3 [7]) [µM]	inhibition at 0.1 µM (U373 MG [8]) [%]	inhibition at 0.1 µM (U373 MG [9]) [%]
COc1ccc(OC)c([C@@H]2C[C@H]3[C@@H]4CC=C5C[C@@H](O[C@@H]6O[C@H](CO)[C@@H](O)[C@H](O)[C@H]6NC(C)=O)CC[C@]5(C)[C@H]4CC[C@]3(C)[C@H]2C(C)=O)c1	Non-toxic	-39	> 10	> 10	12	> 10	> 10	-39	11	> 10	> 10	-17	-3
COc1ccc(OC)c([C@@H]2C[C@H]3[C@@H]4CC=C5C[C@@H](O[C@@H]6O[C@H](CO)[C@@H](O[C@@H]7O[C@H](CO)[C@@H](O)[C@H](O)[C@H]7O)[C@H](O)[C@H]6O)CC[C@]5(C)[C@H]4CC[C@]3(C)[C@H]2[C@H](C)O[C@@H]2O[C@H](CO)[C@@H](O[C@@H]3O[C@H](CO)[C@@H](O)[C@H](O)[C@H]3O)[C@H](O)[C@H]2O)c1	Non-toxic	3	> 10	> 10	-17	> 10	> 10	4	9	> 10	> 10	-8	4
COc1ccc(OC)c([C@@H]2C[C@H]3[C@@H]4CC=C5C[C@@H](O[C@H]6O[C@H](CO[C@@H]7O[C@H](CO)[C@@H](O)[C@H](O)[C@H]7O)[C@@H](O)[C@H](O)[C@H]6O)CC[C@]5(C)[C@H]4CC[C@]3(C)[C@H]2C(C)=O)c1	Non-toxic	-4	> 10	> 10	-1	> 10	> 10	0	11	> 10	> 10	0	-1
COc1ccc(OC)c([C@@H]2C[C@H]3[C@@H]4CC=C5C[C@@H](O)CC[C@]5(C)[C@H]4CC[C@]3(C)[C@H]2C(C)=O)c1	Non-toxic	6	> 10	> 10	10	> 10	> 10	0	5	> 10	> 10	2	7
COc1ccc(OC)c([C@@H]2C[C@H]3[C@@H]4CC=C5C[C@@H](O[C@H]6O[C@H](CO)[C@@H](O[C@@H]7O[C@H](CO)[C@H](O)[C@H](O)[C@H]7O)[C@H](O)[C@H]6O)CC[C@]5(C)[C@H]4CC[C@]3(C)[C@H]2C(C)=O)c1	Non-toxic	-5	> 10	> 10	-34	> 10	> 10	8	-51	> 10	> 10	-29	-31
COc1ccc(OC)c([C@@H]2C[C@H]3[C@@H]4CC=C5C[C@@H](O[C@H]6O[C@H](CO)[C@@H](O[C@H]7O[C@H](CO)[C@@H](O)[C@H](O)[C@H]7O)[C@H](O)[C@H]6O)CC[C@]5(C)[C@H]4CC[C@]3(C)[C@H]2C(C)=O)c1	Non-toxic	5	> 10	> 10	-5	> 10	> 10	10	-5	> 10	> 10	2	-8
COc1ccc(OC)c([C@@H]2C[C@H]3[C@@H]4CC=C5C[C@@H](O[C@@H]6O[C@H](CO)[C@H](O)[C@H](O)[C@H]6O)CC[C@]5(C)[C@H]4CC[C@]3(C)[C@H]2C(C)=O)c1	Non-toxic	4	> 10	> 10	-8	> 10	> 10	2	7	> 10	> 10	8	1
COc1ccc(OC)c([C@@H]2C[C@H]3[C@@H]4CC=C5C[C@@H](O[C@@H]6O[C@H](CO)[C@@H](O)[C@H](O)[C@@H]6O)CC[C@]5(C)[C@H]4CC[C@]3(C)[C@H]2C(C)=O)c1	Non-toxic	1	> 10	> 10	-1	> 10	> 10	20	2	> 10	> 10	2	-4
COc1ccc(OC)c([C@@H]2C[C@H]3[C@@H]4CC=C5C[C@@H](O[C@@H]6O[C@H](CO)[C@@H](O)[C@H](O)[C@H]6O)CC[C@]5(C)[C@H]4CC[C@]3(C)[C@H]2C(C)=O)c1	Non-toxic	9	> 10	> 10	6	> 10	> 10	2	2	> 10	> 10	-6	-8
COc1ccc(OC)c([C@@H]2C[C@H]3[C@@H]4CC=C5C[C@@H](O[C@@H]6O[C@H](CO[C@H]7O[C@H](CO)[C@@H](O)[C@H](O)[C@H]7O)[C@@H](O)[C@H](O)[C@H]6O)CC[C@]5(C)[C@H]4CC[C@]3(C)[C@H]2C(C)=O)c1	Non-toxic	-40	> 10	> 10	-9	> 10	> 10	-34	-7	> 10	> 10	-18	-18
COc1ccc(OC)c([C@@H]2C[C@H]3[C@@H]4CC=C5C[C@@H](O)CC[C@]5(C)[C@H]4CC[C@]3(C)[C@H]2[C@H](C)O)c1	Non-toxic	–	> 10	> 10	–	> 10	> 10	–	–	> 10	> 10	–	–
COc1ccc(OC)c([C@@H]2C[C@H]3[C@@H]4CC=C5C[C@@H](O[C@@H]6O[C@H](CO)[C@@H](O[C@@H]7O[C@H](CO)[C@@H](O)[C@H](O)[C@H]7O)[C@H](O)[C@H]6O)CC[C@]5(C)[C@H]4CC[C@]3(C)[C@H]2C(C)=O)c1	Non-toxic	-34	> 10	> 10	-7	> 10	> 10	-30	13	> 10	> 10	8	-9
